Measurements as given in ChEMBL document CHEMBL4038265, “Antiprotozoal Activity-Based Profiling of a Dichloromethane Extract from Anthemis nobilis Flowers” (J Nat Prod, 2017).

Columns and labels:
Plasmodium falciparum = assay: Antiprotozoal activity against erythrocytic stage of Plasmodium falciparum NF54 after 48 hrs by [3H]- hypoxanthine incorporation assay; assay type: functional
[1] = Selectivity index, ratio of IC50 for rat L6 cells to IC50 for erythrocytic stage of Plasmodium falciparum NF54; assay type: toxicity; settings: read-out: Ratio IC50
L6 = assay: Cytotoxicity against rat L6 cells after 72 hrs by Alamar Blue assay; assay type: cell-based; settings: L6, 72 h
Summary of the method: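 Rat L6 cytotoxicity IC50 values (μM) are averages of three independent assays.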

Trypanosoma cruzi = assay: Antiprotozoal activity against Trypanosoma cruzi Tulahuen C4 infected in rat L6 cells after 96 hrs by beta-galactosidase reporter gene assay; assay type: functional, cell-based; settings: Tulahuen C4, L6, 96 h
[2] = Selectivity index, ratio of IC50 for rat L6 cells to IC50 for bloodstream form of Trypanosoma brucei rhodesiense STIB900; assay type: toxicity; settings: read-out: Ratio IC50
[3] = tested on: Trypanosoma brucei rhodesiense; assay: Antiprotozoal activity against bloodstream form of Trypanosoma brucei rhodesiense STIB900 after 72 hrs by Alamar Blue assay; assay type: functional; settings: STIB900, 72 h
[4] = Selectivity index, ratio of IC50 for rat L6 cells to IC50 for amastigote form of Leishmania donovani MHOM/ET/67/L82; assay type: toxicity; settings: read-out: Ratio IC50
Leishmania donovani = assay: Antiprotozoal activity against amastigote form of Leishmania donovani MHOM/ET/67/L82 after 72 hrs by Alamar Blue assay; assay type: functional; settings: MHOM/ET/67/L82, 72 h
[5] = Selectivity index, ratio of IC50 for rat L6 cells to IC50 for Trypanosoma cruzi Tulahuen C4; assay type: toxicity; settings: read-out: Ratio IC50

SMILES | IC50 (Plasmodium falciparum) [µM] | selectivity ratio [1] | IC50 (L6) [µM] | IC50 (Trypanosoma cruzi) [µM] | selectivity ratio [2] | IC50 [3] [µM] | selectivity ratio [4] | IC50 (Leishmania donovani) [µM] | selectivity ratio [5]
C=C1C(=O)O[C@H]2[C@H]1[C@@H](OC(=O)/C(C)=C\C)CC(=C)[C@@H]1C=C[C@@](C)(O)[C@H]21 | 8.5 | 0.68 | 5.8 | 10.9 | 4.4 | 1.3 | 7.2 | 0.8 | 0.6
C=C1C(=O)O[C@H]2/C=C(/C)[C@@H](O)C/C=C(\C=O)C[C@H](OC(=O)/C(C)=C\C)[C@@H]12 | 1.9 | 0.9 | 1.8 | 9.8 | 3.9 | 0.4 | 1.1 | 1.6 | 0.2
C=C1C(=O)O[C@H]2/C=C(/C)[C@H](O)C[C@H](O)C(=C)C[C@H](OC(=O)/C(C)=C\C)[C@@H]12 | 7.9 | 0.9 | 7.3 | 31.1 | 8.3 | 0.88 | 0.3 | 23 | 0.2
C=C1C(=O)O[C@H]2/C=C(/C)[C@@H](O)C[C@@H](O)/C(C)=C\[C@H](OC(=O)/C(C)=C\C)[C@@H]12 | 9.6 | 0.5 | 5.3 | 26.1 | 3.9 | 1.4 | 0.6 | 8.4 | 0.2
O=C(Cn1ccnc1[N+](=O)[O-])NCc1ccccc1 [BENZNIDAZOLE] | – | – | – | 2 | – | – | – | – | –
C=C1C(=O)O[C@@H](/C=C(\C)C=O)[C@@H]1[C@H](/C=C(/C)C(C)=O)OC(=O)/C(C)=C\C | 2.2 | 2.3 | 5.2 | 11.3 | 4.3 | 1.2 | 11.2 | 0.5 | 0.5
C=C1C[C@H](OC(=O)/C(C)=C\C)[C@H]2C(=C)C(=O)O[C@H]2/C=C(/C)[C@@H](O)CC1=O | 1.9 | 0.8 | 1.5 | 2.8 | 3.9 | 0.4 | 3.1 | 0.5 | 0.5
C=C1C(=O)O[C@@H]2/C=C(/C)[C@@H]3C[C@H](O)[C@@](CO)(C[C@H](OC(=O)/C(C)=C\C)[C@@H]12)O3 | 4.7 | 1.1 | 5.1 | 37.3 | 63.1 | 0.08 | 0.5 | 9.8 | 0.1
CCCCCCCCCCCCCCCCOP(=O)([O-])OCC[N+](C)(C)C [MILTEFOSINE] | – | – | – | – | – | – | – | 0.13 | –
C=C1C(=O)O[C@H]2/C=C(/C)[C@@H](O)C[C@H](O)C(=C)C[C@H](OC(=O)/C(C)=C\C)[C@@H]12 | 7.8 | 0.6 | 5.1 | 29.3 | 8.3 | 0.61 | 0.4 | 13.2 | 0.2
C=C1C(=O)O[C@H]2/C=C(/C)[C@@H](O)C/C=C(\C)C[C@H](OC(=O)/C(C)=C\C)[C@@H]12 | 3.1 | 1.6 | 4.9 | 11.3 | 2.4 | 2.1 | 1.8 | 2.7 | 0.4
C=C1C(=O)O[C@H]2/C=C(/C)[C@@H](O)C[C@@H]3O[C@]3(C)C[C@H](OC(=O)/C(C)=C/C)[C@@H]12 | 3 | 1.8 | 5.3 | 7.3 | 4.5 | 1.2 | 1.9 | 2.7 | 0.7
C=C1C(=O)O[C@H]2/C=C(/C)[C@@H](O)C[C@H](O)C(=C)C[C@H](OC(=O)/C(C)=C/C)[C@@H]12 | 6.2 | 0.8 | 5.1 | 26.7 | 14.1 | 0.36 | 1 | 5.3 | 0.2
COc1cc([C@@H]2c3cc4c(cc3[C@H](O)[C@H]3COC(=O)[C@H]23)OCO4)cc(OC)c1OC [PODOFILOX] | – | – | 0.016 | – | – | – | – | – | –
C=C(C[C@H](OC(=O)/C(C)=C\C)[C@@H]1C(=C)C(=O)O[C@H]1/C=C(\C)C=O)C(C)=O | 2 | 0.9 | 1.8 | 5 | 4.3 | 0.42 | 4.7 | 0.38 | 0.3
C=C(C)C(=O)O[C@H]1C/C(C)=C/C[C@H](O)/C(C)=C\[C@@H]2OC(=O)C(=C)[C@@H]21 | – | – | 28.2 | 4.2 | 6.1 | 4.6 | – | – | 6.1
